Legend:
[1] = biological target: T1, UDP-glucuronosyltransferase 1A8 (Homo sapiens, UniProt Q9HAW9); assay: Substrate inhibition of human UGT1A8-mediated T-5224 hydroxyl O-glucuronide formation after 10 to 60 mins in presence of UDP-glucuronic acid by HPLC method; format: ADME
T1 sequence (Q9HAW9 whole entry): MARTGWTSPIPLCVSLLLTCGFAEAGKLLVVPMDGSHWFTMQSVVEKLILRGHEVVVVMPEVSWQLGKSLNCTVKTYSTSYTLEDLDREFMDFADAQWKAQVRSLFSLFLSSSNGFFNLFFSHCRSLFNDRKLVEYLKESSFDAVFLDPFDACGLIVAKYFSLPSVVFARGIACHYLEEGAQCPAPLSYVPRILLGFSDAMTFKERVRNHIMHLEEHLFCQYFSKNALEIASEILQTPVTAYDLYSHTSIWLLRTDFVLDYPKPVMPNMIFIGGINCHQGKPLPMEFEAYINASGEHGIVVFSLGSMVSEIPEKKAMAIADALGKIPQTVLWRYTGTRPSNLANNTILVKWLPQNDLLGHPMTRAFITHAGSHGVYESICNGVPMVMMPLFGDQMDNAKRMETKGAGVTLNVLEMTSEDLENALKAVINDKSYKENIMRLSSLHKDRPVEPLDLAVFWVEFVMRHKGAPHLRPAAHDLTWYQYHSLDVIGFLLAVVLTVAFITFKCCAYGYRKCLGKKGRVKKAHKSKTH
Method in brief: (§1)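 Recombinant human UGT1A1, UGT1A3 or UGT1A8 from baculovirus-infected insect cells (0.1 mg protein/mL) in 50 mM Tris-HCl pH 7.5, 8 mM MgCl2, alamethicin, 2% DMSO. T-5224 at 1–50 μM with 2 mM UDPGA for 60 min at 37°C. HPLC with UV at 290 nm. Triplicates fitted to a substrate-inhibition model. kcat uses UGT content quantified by immunoblot against recombinant UGT1A1/UGT2B4 standards.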

Liver microsome [2] = assay: Drug metabolism in human liver microsomes assessed as T-5224 hydroxyl O-glucuronide formation after 10 to 60 mins by HPLC method; format: ADME
Method in brief: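 Pooled liver (0.5 mg protein/mL) or intestinal (0.25 mg protein/mL) microsomes in 50 mM Tris-HCl pH 7.5, 8 mM MgCl2, alamethicin, 2% DMSO. T-5224 at 1–50 μM, 5 min preincubation at 37°C, started with 2 mM UDPGA. Incubated 10 min, or 20 min for intestinal microsomes at 1–5 μM. Acetonitrile stop, glucuronides by HPLC at 290 nm. Triplicates fitted to a substrate-inhibition model.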

[3] = Drug metabolism in human intestinal microsomes assessed as T-5224 hydroxyl O-glucuronide formation after 10 to 60 mins by HPLC method; format: ADME, Intestine, Microsome
Method in brief: (§2)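 Pooled liver microsomes (0.5 mg/mL) were incubated 10 min. Pooled intestinal microsomes (0.25 mg/mL) ran 10 min at T-5224 10–50 μM and 20 min at 1–5 μM. Buffer was 50 mM Tris-HCl pH 7.5 with 8 mM MgCl2, alamethicin and 2 mM UDPGA, at 37°C, in triplicate. Glucuronides G2/G3 were read by HPLC at 290 nm and fitted for Vmax/Km.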

[4] = Drug metabolism in human intestinal microsomes assessed as Vmax/Km ratio for T-5224 hydroxyl O-glucuronide formation per mg protein after 10 to 60 mins by HPLC method; format: ADME, Intestine, Microsome; method in brief: as §2
[5] = biological target: T2, UDP-glucuronosyltransferase 1A1 (Homo sapiens, UniProt P22309); assay: Substrate inhibition of human UGT1A1-mediated T-5224 hydroxyl O-glucuronide formation after 10 to 60 mins in presence of UDP-glucuronic acid by HPLC method; format: ADME; method in brief: as §1
T2 sequence (P22309 whole entry): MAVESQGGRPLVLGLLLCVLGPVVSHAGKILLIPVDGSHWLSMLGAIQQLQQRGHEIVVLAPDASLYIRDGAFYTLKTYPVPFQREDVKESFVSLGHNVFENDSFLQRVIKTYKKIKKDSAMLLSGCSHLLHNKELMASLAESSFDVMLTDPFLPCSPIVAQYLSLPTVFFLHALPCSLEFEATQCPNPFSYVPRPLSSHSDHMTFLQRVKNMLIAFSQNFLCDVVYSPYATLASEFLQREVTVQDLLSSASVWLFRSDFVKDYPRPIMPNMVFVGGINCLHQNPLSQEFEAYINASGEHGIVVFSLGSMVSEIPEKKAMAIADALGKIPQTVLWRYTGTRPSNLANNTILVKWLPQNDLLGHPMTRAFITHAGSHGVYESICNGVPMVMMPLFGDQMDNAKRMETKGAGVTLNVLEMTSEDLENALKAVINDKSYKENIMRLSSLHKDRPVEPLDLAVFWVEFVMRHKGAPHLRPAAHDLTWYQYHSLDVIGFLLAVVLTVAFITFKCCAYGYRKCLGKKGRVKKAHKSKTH

Liver microsome [6] = assay: Drug metabolism in pooled human liver microsomes assessed as T-5224 hydroxyl O-glucuronide formation in presence of UDPGA by LC-MS/MS method; format: ADME
[7] = Drug metabolism in pooled human intestinal microsomes assessed as T-5224 acyl O-glucuronide formation at 10 uM after 10 mins by HPLC method; format: ADME, Intestine, Microsome
Method in brief: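 T-5224 at 10 μM incubated for 10 min at 37°C with UDPGA (2 mM) in pooled liver (0.5 mg protein/mL) or intestinal (0.25 mg protein/mL) microsomes. Buffer was 50 mM Tris-HCl pH 7.5 with 8 mM MgCl2 and alamethicin, after 5 min preincubation. Stopped with acetonitrile; glucuronides quantified by HPLC at 290 nm.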

Cytochrome P450 2C19 = Cytochrome P450 2C19 (Homo sapiens, UniProt P33261); assay: Drug metabolism assessed as human CYP2C19-mediated metabolite formation at 2 uM after 30 mins by HPLC method; format: ADME; settings: recombinant enzyme, 0.5 h
Sequence of Cytochrome P450 2C19 (P33261 whole entry): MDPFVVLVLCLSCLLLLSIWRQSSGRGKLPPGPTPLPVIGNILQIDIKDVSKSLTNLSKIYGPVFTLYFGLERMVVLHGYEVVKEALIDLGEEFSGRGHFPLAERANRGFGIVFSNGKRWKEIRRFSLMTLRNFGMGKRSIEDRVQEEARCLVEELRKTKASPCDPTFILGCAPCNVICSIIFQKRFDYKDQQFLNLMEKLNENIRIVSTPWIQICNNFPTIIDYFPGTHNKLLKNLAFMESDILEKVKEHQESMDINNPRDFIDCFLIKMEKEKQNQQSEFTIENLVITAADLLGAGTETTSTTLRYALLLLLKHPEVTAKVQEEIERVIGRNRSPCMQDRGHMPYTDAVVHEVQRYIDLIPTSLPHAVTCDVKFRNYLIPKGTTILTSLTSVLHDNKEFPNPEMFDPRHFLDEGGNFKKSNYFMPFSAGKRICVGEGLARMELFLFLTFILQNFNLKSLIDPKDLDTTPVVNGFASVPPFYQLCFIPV
Method in brief: (§3)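 Each recombinant human P450 was used at 50 pmol/mL with an NADPH-generating system and 2 μM 14C-T-5224 (0.5% DMSO final). Buffer was 100 mM Tris-HCl pH 7.5, except 100 mM potassium phosphate pH 7.4 for CYP2A6 and CYP2C9*1. Incubation ran 30 min at 37°C and was stopped with acetonitrile/methanol. Radioactive metabolite peaks were detected by C18 HPLC.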

Cytochrome P450 3A4 = Cytochrome P450 3A4 (Homo sapiens, UniProt P08684); assay: Drug metabolism assessed as human CYP3A4-mediated metabolite formation at 2 uM after 30 mins by HPLC method; format: ADME; settings: recombinant enzyme, 0.5 h; method in brief: as §3
Sequence of Cytochrome P450 3A4 (P08684 whole entry): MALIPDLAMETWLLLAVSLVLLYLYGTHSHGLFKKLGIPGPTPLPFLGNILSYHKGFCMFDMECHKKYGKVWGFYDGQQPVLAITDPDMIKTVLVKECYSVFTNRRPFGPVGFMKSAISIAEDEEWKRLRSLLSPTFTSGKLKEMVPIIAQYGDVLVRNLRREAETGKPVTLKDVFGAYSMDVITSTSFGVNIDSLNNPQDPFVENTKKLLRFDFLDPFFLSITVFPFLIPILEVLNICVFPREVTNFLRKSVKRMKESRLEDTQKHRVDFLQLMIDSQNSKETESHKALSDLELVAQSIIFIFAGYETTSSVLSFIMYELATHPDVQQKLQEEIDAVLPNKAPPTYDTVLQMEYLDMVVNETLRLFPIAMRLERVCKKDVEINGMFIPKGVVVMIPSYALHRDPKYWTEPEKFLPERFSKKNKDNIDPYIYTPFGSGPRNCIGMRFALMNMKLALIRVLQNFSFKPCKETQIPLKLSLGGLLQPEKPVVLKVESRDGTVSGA

## O=C(O)CCc1cc(C(=O)c2ccc(OC3CCCC3)cc2O)ccc1OCc1ccc2c(O)noc2c1
[1]
  Ki: 3.64 µM
Liver microsome [2]
  Km: 15.7 µM
[3]
  Km: 3.06 µM
[4]
  Vmax/Km: 34.6 µL/min
[5]
  Ki: 4.67 µM
Liver microsome [6]
  Drug metabolism: metabolite_detected
[7]
  Drug metabolism: metabolite_detected
Cytochrome P450 2C19
  Drug metabolism: metabolite_not_detected
Cytochrome P450 3A4
  Drug metabolism: metabolite_not_detected
